Test results from ChEMBL document CHEMBL4680156, “Discovery of novel pyrido-pyrrolidine hybrid compounds as alpha-glucosidase inhibitors and alternative agent for control of type 1 diabetes” (Eur J Med Chem, 2020).
In brackets after ≈: the same amount, converted by molar mass. Activity calls are given as the source filed them. The calls are words filed in the database; no cut-off is given here.

Experiments:
[1] = Protein binding in mouse plasma assessed as bound fraction at 10 uM after 6 hrs by LC-MS/MS analysis; format: ADME, cell-free; conditions: read-out: PPB (converted)
Method in brief: (§1)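 Equilibrium dialysis: plasma with compound at 10 μM final on one side, 100 mM sodium phosphate pH 7.4 on the other. Equilibrated at 37 ± 1 °C for 6 h with shaking at 500 rpm. Both sides were sampled, proteins precipitated with organic solvent, and supernatants analysed by LC-MS/MS.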

[2] = Permeability of compound at pH 7.4 after 4 hrs by GIT PAMPA method; format: ADME; conditions: read-out: permeability
Method in brief: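 GIT PAMPA: compound in the donor plate at pH 7.4, with GIT-0 lipid coated on the acceptor membrane and sink buffer in the acceptor plate. Incubated 4 h; donor and acceptor aliquots were read by UV to give permeability.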

[3] = Competitive inhibition of Saccharomyces cerevisiae alpha-glucosidase using PNPG as substrate incubated for 10 mins by Lineweaver-Burk plot analysis
Method in brief: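 Yeast α-glucosidase kinetics used pNPG at 1, 2, 3, 4 and 5 mM without inhibitor or with inhibitor at 2 and 10 μM, at 37 °C. Absorbance read at 420 nm. Mode of inhibition came from Km/Vmax changes on Lineweaver–Burk double-reciprocal plots; Ki derived […].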

Saccharomyces cerevisiae [4] = assay: Binding affinity to Saccharomyces cerevisiae alpha-glucosidase assessed as protein with beta-sheet structure at 0.64 ug/ml by CD spectroscopic method (reference value: 68%); conditions: dose 0.64 µg/ml
Method in brief: (§2)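 Compound was added at different concentrations to yeast α-glucosidase (30 U/ml). CD spectra were taken with 3 accumulations (negative bands at 209 and 222 nm). α-Helix and β-sheet content were estimated with secondary-structure estimation software.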

Alpha-mannosidase = biological target: T1, Alpha-mannosidase (Canavalia ensiformis, UniProt C0HJB3); assay: Inhibition of jack bean alpha-mannosidase using […] as substrate incubated for 10 mins by spectrophotometric method
T1 sequence (C0HJB3 whole entry): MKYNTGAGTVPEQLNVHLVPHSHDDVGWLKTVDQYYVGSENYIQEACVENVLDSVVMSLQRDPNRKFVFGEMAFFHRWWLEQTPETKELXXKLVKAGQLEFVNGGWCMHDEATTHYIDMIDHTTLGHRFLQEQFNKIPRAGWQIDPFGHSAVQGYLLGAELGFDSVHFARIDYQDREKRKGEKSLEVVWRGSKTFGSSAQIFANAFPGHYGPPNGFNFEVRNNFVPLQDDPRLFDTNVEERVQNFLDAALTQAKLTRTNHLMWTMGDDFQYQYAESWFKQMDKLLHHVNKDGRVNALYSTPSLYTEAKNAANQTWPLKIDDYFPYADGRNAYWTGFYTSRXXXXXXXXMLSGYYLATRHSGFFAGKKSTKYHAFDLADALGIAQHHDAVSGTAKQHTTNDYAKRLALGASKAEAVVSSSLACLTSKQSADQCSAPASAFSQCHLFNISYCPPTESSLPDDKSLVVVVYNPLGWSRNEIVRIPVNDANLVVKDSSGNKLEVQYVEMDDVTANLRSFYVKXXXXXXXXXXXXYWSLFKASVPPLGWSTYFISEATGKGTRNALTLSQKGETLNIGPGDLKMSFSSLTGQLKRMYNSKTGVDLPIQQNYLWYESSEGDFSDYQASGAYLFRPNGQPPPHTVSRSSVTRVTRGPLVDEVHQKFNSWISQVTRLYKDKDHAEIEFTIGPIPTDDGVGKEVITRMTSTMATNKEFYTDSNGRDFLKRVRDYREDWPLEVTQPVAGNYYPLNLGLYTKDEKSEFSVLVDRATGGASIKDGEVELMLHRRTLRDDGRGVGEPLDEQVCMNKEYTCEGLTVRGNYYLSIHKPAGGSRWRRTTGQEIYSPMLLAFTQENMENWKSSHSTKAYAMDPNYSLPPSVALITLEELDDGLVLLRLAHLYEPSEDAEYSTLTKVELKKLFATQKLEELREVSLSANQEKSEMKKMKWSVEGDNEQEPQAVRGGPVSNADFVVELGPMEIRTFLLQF

[5] = Thermodynamic solubility of compound in phosphate buffer at 1 mg/ml at pH 7.4 after 24 hrs by HPLC analysis; format: physicochemical; conditions: read-out: Therm_solubility
Method in brief: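 1 mg compound incubated in 1 mL phosphate buffer saline (pH 7.4) for 24 h with vortexing at 500 rpm. Samples were then centrifuged and the supernatant injected into HPLC to quantify dissolved compound.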

BRIN-BD11 = assay: Induction of rat BRIN-BD11 cell proliferation at 1 uM after 24 hrs by MTT assay; format: functional
Method in brief: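 BRIN-BD11 rat β-cells were seeded at 10^4 cells/well in RPMI and left overnight. They were exposed 24 h to compound at 100, 30, 10, 3, 1, 0.3 and 0.1 μM. MTT (5 mg/ml stock) was added for 90 min at 37 °C, formazan dissolved in DMSO, and absorbance read at 560 nm.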

[6] = Half life in rat liver microsomes at 1 uM up to 60 mins in presence of NADPH by LC-MS/MS analysis; format: ADME, Microsome
Method in brief: (§3)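 Liver microsomes (1.0 mg protein/mL) were incubated with compound at 1 μM; reactions were started with 1 mM NADPH. No-NADPH incubations (0 and 60 min) served as stability controls. Reactions were stopped at 0, 5, 15, 30 and 60 min with ice-cold acetonitrile containing internal standard, then centrifuged. Parent loss was tracked by LC-MS/MS.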

[7] = Protein binding in mouse plasma assessed as unbound fraction at 10 uM after 6 hrs by LC-MS/MS analysis; format: ADME, cell-free; method in brief: as §1
Saccharomyces cerevisiae [8] = assay: Potency index, ratio of acarbose IC50 to test compound IC50 for inhibition of Saccharomyces cerevisiae alpha-glucosidase using PNPG as substrate incubated for 10 mins by spectrophotometric method
[9] = Half life in human liver microsomes at 1 uM up to 60 mins in presence of NADPH by LC-MS/MS analysis; format: ADME, Microsome; method in brief: as §3
[10] = Octanol/aqueous buffer distribution coefficient, log D of compound after 1 hr by HPLC-UV analysis; format: physicochemical
Method in brief: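 Compound was added to octanol and vortexed, then buffer was added. The mixture was shaken 1 h at room temperature, allowed to equilibrate 20 min and centrifuged at 4000 g for 30 min. Octanol and buffer layers were each quantified by HPLC-UV.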

Saccharomyces cerevisiae [11] = assay: Binding affinity to Saccharomyces cerevisiae alpha-glucosidase assessed as protein with alpha-helical structure at 0.64 ug/ml by CD spectroscopic method (reference value: 5.3%); conditions: dose 0.64 µg/ml; method in brief: as §2
[12] = Protein binding in human plasma assessed as bound fraction at 10 uM after 6 hrs by LC-MS/MS analysis; format: ADME, cell-free; conditions: read-out: PPB (converted); method in brief: as §1
[13] = Clearance in mouse; format: ADME, organism-based; conditions: in vivo
[14] = Protein binding in rat plasma assessed as unbound fraction at 10 uM after 6 hrs by LC-MS/MS analysis; format: ADME, cell-free; method in brief: as §1
[15] = Drug recovery in human plasma at 10 uM after 6 hrs by LC-MS/MS analysis; format: ADME, cell-free; conditions: read-out: Drug recovery; method in brief: as §1
[16] = Stability in mouse liver microsomes assessed as CYP450-mediated drug degradation by measuring proportion of compound metabolised at 1 uM up to 60 mins in presence of NADPH by LC-MS/MS analysis; format: ADME; conditions: read-out: Drug degradation; method in brief: as §3
[17] = Intrinsic clearance in human liver microsomes at 1 uM up to 60 mins in presence of NADPH by LC-MS/MS analysis; format: ADME, Microsome; conditions: 1 h; method in brief: as §3

For `CCOC(=O)c1ccc(-n2c(/C=C3\OC(=O)c4c3cc(C)[nH]c4=O)ccc2CO)cc1`, which fraction unbound at 6 h, 10 µM [1] is on record?
Its fraction unbound at 6 h, 10 µM is 0.0899.

And the Papp at 4 h [2]?
Its Papp at 4 h is 15 ×10⁻⁶ cm/s.

And the Ki [3]?
Its Ki is 29.9 µM.

What about the Activity (Saccharomyces cerevisiae [4]) of the same molecule?
The Activity was 58.9%.

What about the IC50 (Alpha-mannosidase) of the same molecule?
Its IC50 is 41.2 µM.

And the solubility thermodynamic at 24 h [5]?
The solubility thermodynamic at 24 h was 0.1 µg/mL (≈ 0.238 µM).

And the Activity (BRIN-BD11)?
The Activity was “Active”.

And the half-life at 1 µM [6]?
Its half-life at 1 µM is 15 min.

And the fraction unbound at 6 h, 10 µM [7]?
Its fraction unbound at 6 h, 10 µM is 0.0899.

What about the Ratio IC50 (Saccharomyces cerevisiae [8]) of the same molecule?
The Ratio IC50 was 4.

What about the half-life at 1 µM [9] of the same molecule?
The half-life at 1 µM was 13 min.

What about the logD at 1 h [10] of the same molecule?
The logD at 1 h was 2.4.

And the Activity (Saccharomyces cerevisiae [11])?
The Activity was 6.6%.

And the fraction unbound at 6 h, 10 µM [12]?
The fraction unbound at 6 h, 10 µM was 0.107.

What about the clearance [13] of the same molecule?
Its clearance is 60.3 mL/min/kg.

What about the fraction unbound at 6 h, 10 µM [14] of the same molecule?
The fraction unbound at 6 h, 10 µM was 0.0156.

What about the remaining at 6 h, 10 µM [15] of the same molecule?
The remaining at 6 h, 10 µM was 56.7%.

What about the metabolised at 1 h, 1 µM [16] of the same molecule?
The metabolised at 1 h, 1 µM was 99%.

What about the CLint [17] of the same molecule?
The CLint was 54.8 µL/min/mg.
